A selection: hits, their analogues and other compounds. The true share with any hit is near 4%.
C2C12 statin – suppressors of statin myotoxicity in C2C12 myotubes, primary screen, cell-based, single point, plate reader; 330,000 compounds, 0.78% hits; rescue of ATP level, % at 7.49 µM; AID 602340, 2012; C2C12 myotubes + simvastatin, ATP luminescence, 48 h; scaled: DMSO 0, geranylgeraniol control 100;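 active means mean ATP rescue above about 67%, or every replicate alone reaching that limit, limit read from the data, passing the limit was not always enough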;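 further: myotubes were challenged with 10 µM simvastatin during compound exposure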
FN deposition inh – inhibitors of fibronectin matrix deposition, primary screen, AH1F cells, Alexa488-fibronectin fluorescence, plate reader | 350,000 compounds, 0.086% hits | AH1F fibroblasts, overnight | inhibition, % at 12.6 µM;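 active means mean inhibition across replicates of 30% or more, regardless of how many single replicates reach that level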;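 further: positive control wells lacked labelled fibronectin entirely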
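Assay system: AH1F fibroblasts / Quantity: 10000 cells per well / Medium: DMEM plus 2% serum, read in PBS / Reagent: labelled fibronectin 24 nM / Dosing: single dose, pinned / Times: 1 h cell attachment, overnight exposure to compound and label / Signal: fluorescence, ex 485 nm, em 525 nm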
E-selectin induc – E-selectin induction in HUVECs, primary screen, imaging, HUVEC, immunofluorescence imaging, single point; normalized: neutral wells 0, TNF-alpha wells 100; activation, % at 7.58 µM; 260,000 compounds, 0.37% hits; AID 686992, 2013;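 active means mean E-selectin-positive cell signal at least 10% of the positive control, reached in at least 60% of replicates, without over 20% cell loss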
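Test system – human umbilical vein endothelial cells (HUVEC), E-selectin induction · Input – 3,000 HUVEC seeded per well · Buffer or medium – EGM-2, gelatin · Compound dosing – single-point compound dose · Detection – immunofluorescence imaging · Measure – percent E-selectin-positive cells · Controls – TNF-alpha high, DMSO low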
FGF22 binding – binders of human FGF22 protein, primary screen, FGF22 synaptogenesis inhibitor project, biophysical, thermal shift, single point | 340,000 compounds, 1.5% hits | recombinant FGF22 thermal shift, SYPRO orange fluorescence; percent of sucrose octasulfate shift, DMSO zero | activity (Tm shift, normalised), % at 9.99 µM;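 active means mean Tm shift, scaled 0 neutral to 100 positive control, at about 1.3% or above, every replicate too, limit read from the data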
Target sequence (Q9HCT0 whole entry, looked up): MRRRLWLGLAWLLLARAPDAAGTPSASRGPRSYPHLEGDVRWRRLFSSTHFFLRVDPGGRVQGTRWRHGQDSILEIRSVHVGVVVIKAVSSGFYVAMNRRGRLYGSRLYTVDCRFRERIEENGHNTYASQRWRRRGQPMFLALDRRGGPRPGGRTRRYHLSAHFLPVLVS
SIRT5 inh – SIRT5 desuccinylase inhibitors, primary screen, biochemical, fluorescence imaging, single point, set 5. Purified SirT5, succinyl-peptide AMC, trypsin-coupled fluorescence. inhibition, % at 15 µM. 330,000 compounds, 1.1% hits; in the data active means inhibition above about 15%
Target sequence (Q9NXA8 whole entry, looked up): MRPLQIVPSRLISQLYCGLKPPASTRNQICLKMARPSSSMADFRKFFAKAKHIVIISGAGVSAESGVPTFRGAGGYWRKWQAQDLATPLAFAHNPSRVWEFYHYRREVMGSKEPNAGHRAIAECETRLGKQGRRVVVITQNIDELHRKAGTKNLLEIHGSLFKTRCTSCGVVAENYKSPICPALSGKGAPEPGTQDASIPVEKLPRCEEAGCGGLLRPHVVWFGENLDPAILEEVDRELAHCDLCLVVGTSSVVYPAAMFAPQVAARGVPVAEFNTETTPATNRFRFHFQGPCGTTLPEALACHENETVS
rRNA inh HTS – reduced GFP signal of wild-type E. coli, primary screen, bacterial rRNA inhibitor project, GFP/RFP fluorescence, OD600, single point; E. coli WT GFP vs humanized-ribosome RFP mutants, 24 h; hits give low values; DMSO median 0, no signal -100; GFP signal change (wild-type ribosome), % (concentration not given with the values); 350,000 compounds, 1.6% hits; AID 720706, 2013;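 active means significant combined selectivity score with lowered wild-type GFP, culture density cut under 30%, mutant RFP and density less affected; inactive means any of these conditions unmet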
* hit, by the source's call; · = no result shown.

SMILES | C2C12 statin | FN deposition inh | E-selectin induc | FGF22 binding | SIRT5 inh | rRNA inh HTS
C/C(=N/OC(=O)c1ccccc1Br)c1ccc(C)cc1 | 1.1 | -1.7 | 3.8 | 0.1 | -3.2 | -18.1*
OCCNC(=S)Nc1cc(Cl)cc(Cl)c1 | · | -3.9 | · | 0.1 | -4.0 | -21.6*
COC1OC(c2ccccc2)=C(c2ccc(C(N)=O)cc2)c2ccc(F)cc21 (configuration not stated) | · | -5.6 | 0.1 | -0.3 | 35.5* | -51.7
C=CCc1cc(/C=C2/NC(=O)NC2=O)cc(OCC)c1O | · | -9.9 | · | 43.1* | -0.7 | -26.1
C[C@H]1CN([C@@H](C)CO)C(=O)c2cccc(NC(=O)Nc3ccccc3)c2O[C@@H]1CN(C)C(=O)Nc1ccc(F)cc1 | -15.0 | · | -0.1 | -0.2 | 2.6 | -1.9
COc1ccccc1/C=C/C(=O)NCC(=O)N/N=C/c1ccc2c(c1)OCO2 | -3.5 | -2.3 | 0.2 | 0.3 | -2.2 | 4.0
Cn1cccc1C(=O)C(=O)Nc1ccccc1C(F)(F)F | · | -4.9 | 3.0 | 43.2* | -3.6 | 9.0
CCN(CC)C(=O)C(=O)c1ccn(-c2c(C)csc2C(=O)OC)c1 | -3.9 | 3.3 | -0.2 | 43.0* | 0.5 | 10.8
CC(C)c1onc(C(=O)N2CCN(C(c3ccccc3)c3ccccc3)CC2)c1[N+](=O)[O-] | 62.6 | 15.3 | 0.2 | -0.1 | -3.1 | 10.9
O=C(Nc1ccc(F)cc1)N1CC(=O)N2[C@H](CO)[C@@H](c3ccc(C#CC4CC4)cc3)[C@@H]2C1 | · | · | -0.3 | · | 0.2 | -9.5
O=C(CCN1C(=O)C2C3C=CC(C3)C2C1=O)N1CCCCC1 (configuration not stated) | · | · | · | 43.2* | 2.5 | 12.2
C[C@@H]1CN([C@H](C)CO)C(=O)Cc2cc(NC(=O)CCC(F)(F)F)ccc2O[C@H]1CN(C)Cc1ccccc1 | 18.0 | · | 0.3 | -0.1 | 2.2 | -0.1
O=C(CCc1ccccc1)Nc1sc2c(c1C(=O)O)CCCC2 | · | 0.8 | -0.1 | -0.1 | -1.8 | -31.8*
CCC(=O)c1ccc(OCc2ccccc2)c(OC)c1 | 14.5 | · | · | · | · | ·
C[C@H]1CN([C@@H](C)CO)C(=O)Cc2cc(NC(=O)c3ccncc3)ccc2O[C@H]1CN(C)Cc1ccc(Cl)c(Cl)c1 | 13.5 | · | -2.2 | -0.1 | 6.8 | -16.9
CO[C@@H]1CN(C)C(=O)c2ccc(NS(=O)(=O)c3ccc(F)cc3)cc2OC[C@H](C)NC[C@H]1C | -6.8 | 1.1 | -0.2 | 0.0 | -3.4 | 2.3
O=C(O)C[C@H]1C[C@H]2c3cc(NC(=O)c4ccc5c(c4)OCO5)ccc3O[C@H]2[C@H](CO)O1 | -5.9 | -1.2 | 0.0 | -0.4 | 7.3 | 3.0
COc1cc2c(oc(=O)c3cc(C)cc(OC)c32)c2c(C3OC(C)C(O)C(C)(O)C3O)ccc(O)c12 (configuration not stated) | · | 2.0 | -0.4 | -1.4 | 18.6* | 7.7
CC(C)NC(=O)N(C)C[C@H]1Oc2c(NS(C)(=O)=O)cccc2C(=O)N(C)C[C@@H]1C | · | -5.7 | · | · | · | 0.4
Cc1csc(SC(C)c2nc3scc(-c4ccccc4)c3c(=O)[nH]2)n1 (configuration not stated) | 8.4 | -11.8 | 0.4 | 0.4 | -4.0 | -23.6*
Cc1ccc(S(=O)(=O)Nc2ccc3c(c2)C(=O)N([C@H](C)CO)C[C@H](C)[C@H](CN(C)S(=O)(=O)c2c(C)noc2C)OCCCC[C@H](C)O3)cc1 | · | -6.6 | · | -0.7 | 13.6 | 0.6
Nc1ccc2nc(-c3cccc(-c4nc5ccc(N)cc5[nH]4)c3)[nH]c2c1 | · | -23.6 | 0.2 | 0.1 | 17.2* | 15.5
Nc1nc(-c2cc3c(cc2Cl)OCCO3)cs1 | 19.0 | 31.8* | · | -0.2 | 2.7 | -4.7
C#CCOCCOCCOCCNc1nc(N2CCN(C(=O)CCCCCCCCCCNC(=O)[C@@H]([C@H](C)O)n3cc(C)nn3)CC2)nc(N2CCN(C(=O)CCCCCCCCCCNC(=O)[C@@H]([C@H](C)O)n3cc(C)nn3)CC2)n1 | 77.2* | -6.3 | 0.6 | -0.1 | -0.4 | 14.2
O=[N+]([O-])c1ccc(CSc2nc3ccccc3[nH]2)cc1 | -4.0 | -10.6 | -2.6 | -0.1 | -0.9 | 3.2
SMILES | C2C12 statin | FN deposition inh | E-selectin induc | FGF22 binding | SIRT5 inh | rRNA inh HTS
CO[C@H]1CN(C)C(=O)c2cc(NS(C)(=O)=O)ccc2OC[C@H](C)N(Cc2ccccn2)C[C@@H]1C | 7.1 | 2.5 | 0.3 | · | · | 5.0
COc1ccc(S(=O)(=O)N(C)C[C@@H]2OCCCC[C@H](C)Oc3ccc(NS(=O)(=O)c4ccc(Cl)cc4)cc3C(=O)N([C@@H](C)CO)C[C@H]2C)cc1 | · | 6.3 | 0.0 | -0.6 | 20.8* | -3.6
COC(=O)c1c(C(=O)OC)c(-c2ccc(Cl)c(Cl)c2)n2c1CCC2 | · | · | · | 0.0 | -0.5 | -29.4*
Nc1ccc(C(=O)Nc2ccc3c(O)cc(S(=O)(=O)O)cc3c2)cc1 | 3.2 | 9.4 | -0.2 | -0.3 | 65.8* | 4.9
O=c1cc(-c2ccco2)oc2c1ccc1ccccc12 | 103.3* | 0.9 | · | · | · | ·
CC(=O)Nc1sc2c(c1C#N)CCC(C)C2 (configuration not stated) | 111.1* | -4.5 | · | 0.3 | -4.5 | -30.3
C[C@@H]1CN([C@@H](C)CO)C(=O)Cc2cc(NC(=O)Cc3ccccc3)ccc2O[C@H]1CN(C)Cc1ccc(Oc2ccccc2)cc1 | 49.9 | · | 9.0 | -0.4 | 8.7 | -4.9
O=C(CSC1=NNC(c2ccccn2)S1)Nc1cccc(Cl)c1 (configuration not stated) | 7.5 | 7.3 | 0.4 | -0.1 | -3.2 | -3.3
CC1CCN(c2ccccc2NC(=S)NC(=O)C(C)(C)C)CC1 | · | -11.8 | · | 42.9* | -0.4 | 8.4
CCCC(=O)Nc1ccc2c(c1)OC[C@H](C)N(Cc1nccs1)C[C@H](C)[C@@H](OC)CN(C)C2=O | -2.5 | 2.4 | 0.0 | 0.0 | 6.9 | 0.0
S=c1nc(-c2cccc(Cl)c2)[nH][nH]1 | · | 5.2 | · | 0.0 | · | -3.3
Nc1nc(SCc2ccc(Br)cc2)[nH]c(=O)c1-c1ccccc1 | 2.6 | · | · | 43.1* | -4.5 | -3.8
CN(C)CCCNC(=O)C[C@@H]1CC[C@@H](NS(=O)(=O)c2ccc(F)cc2)[C@H](CO)O1 | -2.1 | · | -0.2 | 0.0 | -0.5 | 3.2
C[C@H](CO)N1C[C@H](C)[C@H](CN(C)C(=O)Nc2cc(F)ccc2F)Oc2cc(C#CC3CC3)ccc2S1(=O)=O | 74.8* | · | 1.6 | · | · | -2.4
Cc1cc[n+](CC(=O)c2ccc3c(c2)OCCO3)cc1 | · | -1.5 | · | 43.7* | -2.2 | 17.7
Cc1nc(SCc2cccc(C(=O)O)c2)nc2c1CCCC2 | -3.4 | -3.4 | 1.0 | 43.0* | 52.1* | -7.8

Screening data as filed in PubChem BioAssay.
